What was measured:
[1] = biological target: Bromodomain adjacent to zinc finger domain protein 2B (Homo sapiens) (UniProt Q9UIF8); assay: Displacement of biotinylated H3Kac14 peptide from His6-tagged human BAZ2B expressed in Escherichia coli BL21(DE3) at 200 uM after 30 mins by AlphaLISA assay relative to control
[2] = biological target: Bromodomain-containing protein 2 (Homo sapiens) (UniProt P25440); assay: Binding affinity to BRD2 bromodomain-2 (unknown origin) assessed as change in melting temperature at 100 uM by differential scanning fluorimetric analysis
Procedure, shortened: (§1)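 SYPRO Orange (1:1000) thermal shift with 2 μM bromodomain and 100 μM compound (final), 0.1% DMSO final, in 10 mM HEPES, 500 mM NaCl, 5% glycerol, 0.5 mM TCEP. Tm taken as the minimum of the negative first derivative of the melt curve. Run in triplicate; averages reported.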

[3] = biological target: CREB-binding protein (Homo sapiens) (UniProt Q92793); assay: Binding affinity to CREBBP (unknown origin) assessed as change in melting temperature at 100 uM by differential scanning fluorimetric analysis; procedure, shortened: as §1
[4] = biological target: Bromodomain-containing protein 2 (Homo sapiens) (UniProt P25440); assay: Binding affinity to BRD2 bromodomain-1 (unknown origin) assessed as change in melting temperature at 100 uM by differential scanning fluorimetric analysis; procedure, shortened: as §1

Sequence of Bromodomain adjacent to zinc finger domain protein 2B (Homo sapiens) (Q9UIF8 whole entry, the tested form may be a part): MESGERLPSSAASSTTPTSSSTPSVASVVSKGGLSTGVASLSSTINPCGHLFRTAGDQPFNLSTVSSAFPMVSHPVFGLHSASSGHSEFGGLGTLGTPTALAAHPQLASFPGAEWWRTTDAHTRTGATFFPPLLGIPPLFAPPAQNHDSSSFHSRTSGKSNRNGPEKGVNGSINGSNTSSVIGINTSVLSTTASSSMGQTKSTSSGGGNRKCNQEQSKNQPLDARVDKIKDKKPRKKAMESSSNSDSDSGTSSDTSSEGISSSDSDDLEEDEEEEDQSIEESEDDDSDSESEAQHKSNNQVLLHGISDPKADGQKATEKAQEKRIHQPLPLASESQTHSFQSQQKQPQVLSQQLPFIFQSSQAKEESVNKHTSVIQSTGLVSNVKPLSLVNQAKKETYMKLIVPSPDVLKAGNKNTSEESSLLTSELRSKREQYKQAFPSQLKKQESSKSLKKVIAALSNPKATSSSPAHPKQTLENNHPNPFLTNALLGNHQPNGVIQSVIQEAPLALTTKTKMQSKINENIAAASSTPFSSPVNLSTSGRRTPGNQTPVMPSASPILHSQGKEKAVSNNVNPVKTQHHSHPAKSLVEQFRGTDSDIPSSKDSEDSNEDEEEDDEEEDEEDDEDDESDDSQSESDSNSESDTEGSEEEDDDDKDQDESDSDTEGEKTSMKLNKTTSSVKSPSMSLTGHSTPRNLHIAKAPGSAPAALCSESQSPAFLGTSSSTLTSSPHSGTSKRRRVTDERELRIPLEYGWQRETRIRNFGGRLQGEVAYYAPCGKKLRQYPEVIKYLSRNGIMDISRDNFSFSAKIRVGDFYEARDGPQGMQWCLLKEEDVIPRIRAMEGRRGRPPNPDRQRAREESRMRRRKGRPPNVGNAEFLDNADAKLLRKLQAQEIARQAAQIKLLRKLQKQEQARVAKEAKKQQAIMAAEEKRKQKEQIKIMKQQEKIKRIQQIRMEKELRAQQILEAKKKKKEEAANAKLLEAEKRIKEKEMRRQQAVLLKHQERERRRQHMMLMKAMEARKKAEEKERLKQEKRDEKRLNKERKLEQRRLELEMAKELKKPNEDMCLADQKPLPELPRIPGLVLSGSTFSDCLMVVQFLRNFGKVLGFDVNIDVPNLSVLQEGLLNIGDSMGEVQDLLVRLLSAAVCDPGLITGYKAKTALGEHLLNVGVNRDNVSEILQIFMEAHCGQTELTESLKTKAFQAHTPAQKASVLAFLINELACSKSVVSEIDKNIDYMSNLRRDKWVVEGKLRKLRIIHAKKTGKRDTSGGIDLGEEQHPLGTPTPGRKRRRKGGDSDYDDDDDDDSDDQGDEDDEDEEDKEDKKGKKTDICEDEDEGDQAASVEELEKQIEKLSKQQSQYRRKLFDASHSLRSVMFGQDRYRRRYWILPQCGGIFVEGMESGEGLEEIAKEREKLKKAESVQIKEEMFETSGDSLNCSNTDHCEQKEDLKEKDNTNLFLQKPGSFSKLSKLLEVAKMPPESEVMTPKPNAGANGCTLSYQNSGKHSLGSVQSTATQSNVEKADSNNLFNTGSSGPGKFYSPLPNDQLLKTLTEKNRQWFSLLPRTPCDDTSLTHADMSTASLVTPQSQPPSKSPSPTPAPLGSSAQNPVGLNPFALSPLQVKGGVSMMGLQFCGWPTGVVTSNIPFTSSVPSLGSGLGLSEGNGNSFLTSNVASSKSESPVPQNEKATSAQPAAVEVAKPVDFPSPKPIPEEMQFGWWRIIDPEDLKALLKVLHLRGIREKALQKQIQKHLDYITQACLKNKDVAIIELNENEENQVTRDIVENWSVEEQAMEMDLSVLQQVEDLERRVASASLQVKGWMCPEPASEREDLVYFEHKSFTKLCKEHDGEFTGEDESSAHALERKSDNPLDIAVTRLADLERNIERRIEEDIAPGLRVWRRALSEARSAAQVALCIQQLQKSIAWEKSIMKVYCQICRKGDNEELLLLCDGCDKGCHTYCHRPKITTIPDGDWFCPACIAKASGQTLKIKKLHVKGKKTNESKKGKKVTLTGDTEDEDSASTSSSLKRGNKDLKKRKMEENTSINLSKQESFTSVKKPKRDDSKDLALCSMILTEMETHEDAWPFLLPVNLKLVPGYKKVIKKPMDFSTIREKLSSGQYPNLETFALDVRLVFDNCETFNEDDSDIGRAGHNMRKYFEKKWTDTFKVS
Sequence of Bromodomain-containing protein 2 (Homo sapiens) (P25440 whole entry, looked up): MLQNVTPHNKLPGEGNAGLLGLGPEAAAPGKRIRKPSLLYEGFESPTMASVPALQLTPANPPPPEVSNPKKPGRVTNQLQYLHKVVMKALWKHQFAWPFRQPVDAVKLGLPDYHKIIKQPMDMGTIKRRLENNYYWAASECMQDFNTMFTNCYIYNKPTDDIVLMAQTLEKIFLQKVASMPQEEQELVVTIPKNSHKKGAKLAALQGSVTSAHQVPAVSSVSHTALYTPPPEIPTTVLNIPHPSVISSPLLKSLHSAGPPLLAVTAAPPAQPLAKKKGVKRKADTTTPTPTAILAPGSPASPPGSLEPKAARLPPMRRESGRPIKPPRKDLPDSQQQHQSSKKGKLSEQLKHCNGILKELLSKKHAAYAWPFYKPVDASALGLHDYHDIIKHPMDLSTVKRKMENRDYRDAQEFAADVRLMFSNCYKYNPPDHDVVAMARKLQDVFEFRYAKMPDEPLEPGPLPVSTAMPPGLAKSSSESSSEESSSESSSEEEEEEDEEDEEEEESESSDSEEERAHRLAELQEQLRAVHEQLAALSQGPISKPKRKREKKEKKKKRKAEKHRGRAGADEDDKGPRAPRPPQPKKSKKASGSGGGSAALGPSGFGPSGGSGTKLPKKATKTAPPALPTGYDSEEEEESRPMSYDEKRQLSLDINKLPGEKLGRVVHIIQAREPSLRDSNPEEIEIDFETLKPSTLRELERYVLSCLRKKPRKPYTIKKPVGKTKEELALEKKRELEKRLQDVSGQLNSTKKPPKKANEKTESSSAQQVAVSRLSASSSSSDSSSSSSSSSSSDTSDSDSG

inhibition [1] [%]	Structure (SMILES)	also measured
48	CC(=O)N1CCc2[nH]c3ccc(C(=O)O)cc3c2C1	–
63	CC(=O)N1CCc2c(c3cccc4c3n2C(=O)CN4C)C1	–
55	CC(=O)N1CCc2[nH]c3ccc(-c4cccnc4)cc3c2C1	–
38	CC(=O)N1CCc2c(c3cc(Br)ccc3n2C(=O)OC(C)(C)C)C1	–
52	CC(=O)N1CCc2[nH]c3c(O)ccc(Cl)c3c2C1	–
65	CC(=O)N1CCc2[nH]c3ccc(Oc4ccccc4)cc3c2C1	–
65	CC(=O)N1CCc2[nH]c3ccc(N(C)C(C)=O)cc3c2C1	–
70	CC(=O)N1CCc2c(c3cccc4c3n2CCS4)C1	–
–	CNC(=O)N1CCc2[nH]c3ccc(Cl)cc3c2C1	ΔTm [2]: -0.2 °C; ΔTm [3]: 2.1 °C; ΔTm [4]: -0.6 °C
60	CC(=O)N1CCc2c(c3cc(Br)ccc3n2S(=O)(=O)c2ccc(C)cc2)C1	–
–	CC(=O)N1CCc2[nH]c3ccc(Br)cc3c2C1	ΔTm [2]: 3.5 °C; ΔTm [3]: 8.1 °C; ΔTm [4]: 7.3 °C

From ChEMBL document CHEMBL3108698, “Targeting low-druggability bromodomains: fragment based screening and inhibitor design against the BAZ2B bromodomain” (J Med Chem, 2013)
